Rows were chosen to be rich in hits. Some 1.4% of all compounds tested hit in one or more screens of this group.
HKDC1 inh: HKDC1 (human) hexokinase inhibition | inhibition, % at 20 µM | Q2TB90 | hit rate 0.16% among 340,000 | AID 493160 | recombinant HKDC1, G6PDH/diaphorase resazurin coupled fluorescence;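 active = inhibition above about 35% when tested at 20 µM, limit read from the data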
Target sequence (Q2TB90 whole entry, looked up): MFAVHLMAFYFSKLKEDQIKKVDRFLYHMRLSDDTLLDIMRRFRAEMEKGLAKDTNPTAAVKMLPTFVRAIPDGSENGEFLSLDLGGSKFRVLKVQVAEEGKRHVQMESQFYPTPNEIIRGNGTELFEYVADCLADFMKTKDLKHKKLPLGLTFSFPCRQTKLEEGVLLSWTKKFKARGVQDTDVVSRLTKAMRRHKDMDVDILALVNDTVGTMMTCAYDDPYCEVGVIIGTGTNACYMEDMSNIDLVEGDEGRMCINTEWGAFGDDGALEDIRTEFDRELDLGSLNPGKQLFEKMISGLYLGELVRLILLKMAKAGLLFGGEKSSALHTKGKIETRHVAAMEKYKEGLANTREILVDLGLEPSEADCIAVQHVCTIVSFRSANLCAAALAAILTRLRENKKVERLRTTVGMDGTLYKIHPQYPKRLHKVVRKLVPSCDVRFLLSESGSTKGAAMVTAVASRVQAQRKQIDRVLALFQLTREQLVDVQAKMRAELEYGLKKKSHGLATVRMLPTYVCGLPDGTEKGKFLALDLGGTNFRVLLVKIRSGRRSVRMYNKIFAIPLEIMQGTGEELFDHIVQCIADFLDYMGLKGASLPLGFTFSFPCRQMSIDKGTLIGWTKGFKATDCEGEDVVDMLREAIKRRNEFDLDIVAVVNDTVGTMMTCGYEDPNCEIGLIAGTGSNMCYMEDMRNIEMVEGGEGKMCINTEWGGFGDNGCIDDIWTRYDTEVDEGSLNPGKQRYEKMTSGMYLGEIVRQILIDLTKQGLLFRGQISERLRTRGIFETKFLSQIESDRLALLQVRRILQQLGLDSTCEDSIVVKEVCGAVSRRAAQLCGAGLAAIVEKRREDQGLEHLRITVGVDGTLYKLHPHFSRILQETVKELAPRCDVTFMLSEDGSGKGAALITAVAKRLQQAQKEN
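Test system: recombinant HKDC1 (HK5) hexokinase enzyme, produced in-house / Doses: 20 µM test compound, 1% DMSO / Timing: 90 min, room temperature / Detection: G6PDH/diaphorase-coupled fluorescence, 1 mM NADP, 100 µM resazurin, 525/613 nm / Control set: DMSO wells with and without enzyme mix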
A3G deaminase: APOBEC3G (human) deaminase inhibition | inhibition, % at 20 µM | recombinant A3G, ssDNA deamination FAM/TAMRA fluorescence | Q9HC16 | AID 493012 | hit rate 0.28% among 330,000;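 active = inhibition of at least 40% at 20 µM, with no more than 30% in the related APOBEC3A deaminase screen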
PfG6PD inh: PfG6PD (Plasmodium falciparum) enzyme inhibition; PfGluPho enzyme, NADPH resazurin-diaphorase fluorescence; inhibition, % at 20 µM; hit rate 0.78% among 350,000; AID 504690;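 active = inhibition reaching at least a set limit at 20 µM in the primary screen, cut at about 59% in these data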
A3A deaminase: human APOBEC3A DNA deaminase inhibition; P31941; recombinant A3A, FAM/TAMRA ssDNA deamination fluorescence; inhibition, % at 20 µM; hit rate 0.41% among 330,000; AID 493011;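 active = at least 40% inhibition at 20 µM here, with at most 30% in a related deaminase screen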
iPSC survival up: hiPSC single-cell survival enhancement; ATPlite luminescence; 100% = ROCK inhibitor wells, 0% = DMSO; survival enhancement, % at 20 µM; hit rate 0.044% among 360,000; AID 602274; in the data active = survival enhancement above about 18%;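 also: cells exposed to compounds for 16 hours before the ATP read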
A3A conf: APOBEC3A (human) deaminase inhibition, confirmed; shares compounds with A3A deaminase; recombinant A3A, ssDNA deaminase UDG fluorescence assay; inhibition, % at 20 µM; hit rate 63% among 1,400;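 active = inhibition reaching a set limit, 80% of the first screen's cutoff, at 20 µM in any replicate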
UDG ctr A3A: inhibits UDG, flagging false APOBEC3A inhibitors; UDG counterscreen, FAM/TAMRA uracil oligo fluorescence; shares compounds with A3A deaminase; inhibition, % at 20 µM; AID 504714; 1,000 tested, under 10 active; call rule not given here
APOBEC3G confirm: APOBEC3G (human) deaminase inhibition, confirmed; shares compounds with A3G deaminase; recombinant A3G ssDNA deaminase, UDG/FAM-TAMRA fluorescence; inhibition, % at 20 µM; hit rate 72% among 890; AID 493152;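 active = inhibition reaching a set limit in any replicate at 20 µM, the limit being 80% of the first screen's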
UDG A3G counter: counter-screen for APOBEC3G inhibitors: E. coli UDG; shares compounds with A3G deaminase; UDG counterscreen, FAM/TAMRA oligo fluorescence; inhibition, % at 20 µM; 710 tested, under 10 active; AID 504715;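 active = compounds giving 40% or more inhibition at 20 µM in any one of the three replicates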;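 also: inhibitors lower the FAM signal released by uracil excision and alkaline cleavage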
HKDC1 act conf: HKDC1 (human) activation, single-dose confirmed; shares compounds with HKDC1 inh; recombinant HKDC1, G6PDH/diaphorase resazurin fluorescence; stronger effect = lower value; inhibition, % at 20 µM; hit rate 14% among 740;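 active = inhibition at or below a set negative limit, negative inhibition meaning the enzyme was activated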
PfG6PD confirm: confirmation of Plasmodium falciparum G6PD inhibitors. shares compounds with PfG6PD inh. recombinant PfGluPho, NADPH-diaphorase-resazurin fluorescence. inhibition, % at 20 µM. hit rate 34% among 2,400. AID 504753;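 active = inhibition of at least 50% at 20 µM in any single replicate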
Of the large screens only hits and unclear results are named; the others gave an inactive call (follow-up assays come after a bar, where shown).

COc1ccc(OC)c(C(=O)c2coc3ccc(OC(C)=O)cc23)c1	A3G deaminase 79 | APOBEC3G confirm inactive
Cc1ccc(NC2=CC(=O)C(=O)c3ccccc32)cc1	none
O=C(C1COc2ccccc2O1)N1CCCC1 (stereo not drawn)	none
O=C(O)c1ccc(-n2c(-c3ccc(Br)cc3)n[nH]c2=S)cc1	A3G deaminase 44 | APOBEC3G confirm 65 | UDG A3G counter inactive
COc1ccc2[nH]cc(CCNC(=O)C3CCCCC3)c2c1	none
Cc1ccc2nc(C)c3c(c2c1)COC3	A3A deaminase 62.2 | A3A conf inactive | UDG ctr A3A inactive
COC(=O)c1sc(NC(=O)CSc2nnnn2C)nc1C	A3G deaminase 56 | APOBEC3G confirm inactive | UDG A3G counter inactive
Clc1cccc(CNc2ccn3nc(-c4cccs4)cc3n2)c1	none (no result: HKDC1 inh, A3G deaminase, PfG6PD inh, A3A deaminase)
Cc1cc(OCC(=O)N(C)c2ccccc2)cc2c1C(=O)CC(C)(C)O2	A3G deaminase 59 | APOBEC3G confirm inactive
Cc1cc(C)[n+](C)n1CC(O)Cn1c2ccccc2c2ccccc21 (stereo not drawn)	A3A deaminase 45 | A3A conf 76 | UDG ctr A3A inactive
CCn1cc(/C=C(\NC(=O)c2ccccc2F)C(=O)NCCN2CCOCC2)c2ccccc21	A3A deaminase 81 | A3A conf inactive | UDG ctr A3A inactive
CCN(/C=N/S(=O)(=O)c1ccc(Cl)cc1)CC	none
O=[N+]([O-])c1ccc(Nc2ccccc2)c2nonc12	none
COc1ccc(OC)c(/C=N/n2c(-c3n[nH]c4c3CCC4)n[nH]c2=S)c1	A3G deaminase 42 | APOBEC3G confirm 83 | UDG A3G counter inactive
CCSC1=C(C#N)C(c2ccccc2OC)CC(=O)N1 (stereo not drawn)	none
COc1ccc(NC(=O)CN(C)C(=O)c2cn(-c3ccccc3)nc2-c2ccc(Cl)cc2)cc1	none
CCn1c(/C=C/N(C(C)=O)c2ccccc2)[n+](CC)c2ccc(Cl)cc21	A3A deaminase 63 | A3A conf 64 | UDG ctr A3A inactive
COc1ccc(S(=O)(=O)Nc2cccc3ccc(O)cc23)cc1	none
COc1ccc(C(CC(=O)N2CCOCC2)c2c(OC)cc(OC)c3ccc(=O)oc23)cc1 (stereo not drawn)	none
O=C(COC(=O)/C=C/c1ccc(OC(F)F)cc1)Nc1cccc(S(=O)(=O)N2CCOCC2)c1	none
CN(C)c1ccc(/C=C/C=N/Nc2nc(N3CCOCC3)nc(N3CCOCC3)n2)cc1	none
COc1ncnc2c1oc1nc(C)c3c(c12)CC(C)(C)OC3	none
O=C(COc1ccc(Cl)cc1)OCC(=O)N1CCCCCC1	none
CCc1sc(C(=O)Nc2nc(C)cs2)cc1C	PfG6PD inh 60.8 | PfG6PD confirm inactive
O=[N+]([O-])c1ccc(Cl)c(/C=N/n2c(-c3cccnc3)n[nH]c2=S)c1	A3G deaminase 48 (no result: HKDC1 inh, PfG6PD inh, iPSC survival up) | APOBEC3G confirm inactive
O=C(/C=C\c1ccc(-c2ccccc2)o1)c1ccccc1	PfG6PD inh 74, A3A deaminase 48 | A3A conf 11 | UDG ctr A3A inactive | PfG6PD confirm inactive
CN1CCN(S(=O)(=O)c2cccc(C(=O)Nc3cc(C(F)(F)F)ccc3N3CCCCC3)c2)CC1	A3A deaminase 44 | A3A conf inactive
O=C1CCC(C(=O)Nc2cccc(S(=O)(=O)Nc3ccccc3F)c2)=NN1	A3G deaminase 73, PfG6PD inh 92 | APOBEC3G confirm 63 | UDG A3G counter inactive
COc1ccc(OCC(=O)N2c3ccccc3CC2C)c([N+](=O)[O-])c1 (stereo not drawn)	none
NC(=O)c1ccsc1NC(=O)COC(=O)c1cccnc1Cl	none
Cc1cc(-c2n[nH]c(=S)n2CC(C)C)cs1	A3G deaminase 49 | APOBEC3G confirm 66 | UDG A3G counter inactive
CCOC(=O)c1c(/N=C/c2ccccc2O)sc2c1CCC2	A3A deaminase 98 | A3A conf inactive | UDG ctr A3A inactive
O=[N+]([O-])c1ccc(/C=N/n2c(-c3cccnc3)n[nH]c2=S)cc1	A3G deaminase 63 | APOBEC3G confirm 62 | UDG A3G counter inactive
N#Cc1c(SCC(=O)Nc2nc3ccc(Br)cc3s2)sc2c(O)cc(=O)[nH]c12	A3A deaminase 43 | A3A conf 39 | UDG ctr A3A inactive | HKDC1 act conf inactive
N#Cc1cc(C(=O)Cc2ccccc2)c[nH]1	none
CCCc1cc(-c2n[nH]c(=S)n2CC)cs1	A3G deaminase 43 | APOBEC3G confirm 79 | UDG A3G counter inactive
COc1cccc(/C=N/n2c(-c3n[nH]c4c3CCC4)n[nH]c2=S)c1OC	A3G deaminase 62 | APOBEC3G confirm 70 | UDG A3G counter inactive
COC1=C(c2ccccc2)C(=O)c2ccccc2C1=O	none
Cc1ccc(-c2c(C(=O)N/N=C/c3ccco3)nnn2-c2nonc2N)cc1	PfG6PD inh 62, A3A deaminase 61 | A3A conf inactive | PfG6PD confirm inactive
COc1ccc(/C=N/n2c(-c3n[nH]c4c3CCC4)n[nH]c2=S)c(OC)c1OC	A3G deaminase 49 | APOBEC3G confirm 82 | UDG A3G counter inactive
CC(C)(C)C1CCC(OC(=O)CN2CCOCC2)CC1 (stereo not drawn)	none
COC(=O)CCC(=O)OC1(C)C(=O)C2=COC(c3ccc(OC)cc3)=CC2=C(Br)C1=O (stereo not drawn)	HKDC1 inh 37, A3A deaminase 46 (no result: iPSC survival up) | A3A conf inactive | HKDC1 act conf inactive
CCn1nc(C)c(CNC(=O)C2CCC(=O)N(CCc3ccc(Cl)cc3)C2)c1C (stereo not drawn)	A3G deaminase 44 | APOBEC3G confirm inactive
CC(C)Cn1c(-c2csc(C(C)C)c2)n[nH]c1=S	none
CC(C)N1CCN(Cc2ccoc2)CC1CCO (stereo not drawn)	none
CCOc1ccccc1OCCC(=O)OCC(=O)Nc1c(C)cc(C)cc1C	A3A deaminase 62 | A3A conf inactive
Cc1ccc(Nc2nnns2)cc1	A3G deaminase 41, PfG6PD inh 60 | APOBEC3G confirm 27 | UDG A3G counter inactive

From PubChem
